Here are results for 26 compounds from ChEMBL document CHEMBL1137402, “Synthesis and biological evaluation of 2-(3',4',5'-trimethoxybenzoyl)-3-amino 5-aryl thiophenes as a new class of tubulin inhibitors” (J Med Chem, 2006).

One experiment relates to L1210. Nature of the experiment: Antiproliferative activity against mouse L1210 cells. It is filed as functional, cell-based. In a few lines:
(§1)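 Tumor cell proliferation assay. IC50 is the compound concentration giving 50% inhibition of proliferation, taken from dose-response curves. Reported as mean ± SE from at least three independent experiments.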

The test system of the next experiment is FM3A. Nature of the experiment: Antiproliferative activity against mouse FM3A cells. In kind it is functional, cell-based.
For a further experiment, the system named is MOLT-4. Nature of the experiment: Antiproliferative activity against human Molt4/C8 cells. In kind it is functional, cell-based. In short, it runs like this: as §1
The next experiment deals with CCRF-CEM. The experiment is described as follows: Antiproliferative activity against human CEM cells. In kind it is functional, cell-based.
Another experiment concerns the target Tubulin. Nature of the experiment: Inhibition of tubulin polymerization. In kind it is functional, Homo sapiens. In short, it runs like this: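 Tubulin assembly assay with tubulin at 10 µM. IC50 taken for inhibition of polymerization.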
A further experiment addresses Tubulin (Homo sapiens) (UniProt P68371+Q9H4B7+P0DPH7+P68366+Q13509+Q71U36+P04350+Q3ZCM7+P07437+P68363+Q9BQE3+Q6PEY2+Q13885+Q9BVA1+Q9BUF5). The experiment is described as follows: Inhibition of [3H]colchicine binding to tubulin at 1 uM. It is filed as protein-complex assay. In a few lines: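 Binding of [3H]colchicine to tubulin. Tubulin at 1 µM, [3H]colchicine at 5 µM, inhibitor at 1 µM. Read-out is percent inhibition of colchicine binding.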

The subject of experiment [1] is HL-60. The experiment is described as follows: Cell cycle arrest in HL60 cells by accumulation at G2/M phase at 15 nM. It is filed as functional, cell-based. The conditions noted are these: Homo sapiens. In short, it runs like this: (§2)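 HL60 acute myeloblastic leukemia cells exposed to compound for 24 h, then stained with propidium iodide and analyzed by flow cytometry. Populations scored in sub-G0-G1 (apoptotic), G0-G1, S and G2-M phases, relative to untreated control cells.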

In experiment [2] the test system is HL-60. The experiment is described as follows: Induction of apoptosis in HL60 cells by arrest at sub G0/G1 phase at 15 nM. It is filed as functional, cell-based. The following applies: Homo sapiens. In short, it runs like this: as §2
Experiment [3] deals with HL-60. The experiment is described as follows: Cell cycle arrest in HL60 cells by accumulation at G2/M phase at 20 nM. The following applies: Homo sapiens. It is filed as functional, cell-based. In short, it runs like this:
as §2

For experiment [4], the system named is HL-60. Nature of the experiment: Cell cycle arrest at HL60 cells by accumulation at sub G0/G1 phase at 20 nM. It is filed as functional, cell-based. The conditions noted are these: Homo sapiens. In a few lines:
as §2

Experiment [5] has as its system HL-60. The experiment is described as follows: Cell cycle arrest in HL60 cells by accumulation at S phase at 8 nM. It is filed as functional, cell-based. The following applies: Homo sapiens. In a few lines: as §2
Experiment [6] has as its system HL-60. The experiment is described as follows: Cell cycle arrest in HL60 cells by accumulation at G2/M phase at 8 nM. The following applies: Homo sapiens. In kind it is functional, cell-based. In short, it runs like this: as §2
In experiment [7] the test system is HL-60. The experiment is described as follows: Cell cycle arrest in HL60 cells by accumulation at G2/M phase at 40 nM. It is filed as functional, cell-based. The conditions noted are these: Homo sapiens. In short, it runs like this: as §2
Experiment [8] relates to HL-60. The experiment is described as follows: Induction of apoptosis in HL60 cells by arrest at sub G0/G1 phase at 8 nM. The following applies: Homo sapiens. It is filed as functional, cell-based. In short, it runs like this: as §2

Each structure is given as a SMILES string. Activity calls are given as the source filed them. The rule behind the calls is not given here.

As for `COc1ccc(-c2cc(N)c(C(=O)c3cc(OC)c(OC)c(OC)c3)s2)cc1`, the IC50 was 45 nM in the experiment on L1210; 31 nM in the experiment with FM3A; 18 nM in the experiment on MOLT-4; 19 nM in the experiment on CCRF-CEM; 1100 nM against Tubulin. At Tubulin (Homo sapiens), the inhibition was 60%.

On to `COc1cc(C(=O)c2cc(-c3ccc(C)cc3)sc2N)cc(OC)c1OC`, for which the IC50 at Tubulin was determined as 800 nM. On Tubulin (Homo sapiens), this compound had an inhibition of 90%.

As to `COc1cc(C(=O)c2sc(-c3ccc(F)cc3)cc2N)cc(OC)c1OC`, the IC50 in the experiment with L1210 amounted to 20 nM; in the experiment with FM3A, 16 nM; with MOLT-4, 12 nM; in the experiment with CCRF-CEM it was 15 nM; on Tubulin, 1500 nM. The same compound yielded an inhibition at Tubulin (Homo sapiens) of 70%.

In the case of `COc1cc(C(=O)c2sc(-c3ccc(Cl)c(Cl)c3)cc2N)cc(OC)c1OC`, the IC50 in the experiment on L1210 worked out at 260 nM; with FM3A, 400 nM; in the experiment on MOLT-4, 270 nM; in the experiment with CCRF-CEM, 290 nM.

Take `COc1cc(C(=O)c2sc(-c3ccccc3Cl)cc2N)cc(OC)c1OC`: the concentration for half-maximal inhibition (IC50) with L1210 was 20 nM; with FM3A, 34 nM; with MOLT-4, 17 nM; in the experiment with CCRF-CEM, 16 nM; against Tubulin, 1200 nM. At Tubulin (Homo sapiens), this compound yielded an inhibition of 76%.

Regarding `COc1cc(C(=O)c2sc(-c3ccc(-c4ccccc4)cc3)cc2N)cc(OC)c1OC`, the IC50 in the experiment on L1210, in the experiment on FM3A, with MOLT-4 and in the experiment on CCRF-CEM was over 10000 nM each time.

In the case of `COc1cc(C(=O)c2sc(-c3cccc([N+](=O)[O-])c3)cc2N)cc(OC)c1OC`, the IC50 was determined as 11 nM in the experiment on L1210; 17 nM in the experiment on FM3A; 7.5 nM in the experiment on MOLT-4; 5.9 nM with CCRF-CEM; 970 nM against Tubulin. The compound also came in with an inhibition at Tubulin (Homo sapiens) of 74%. Also, the outcome in the experiment with HL-60 [1] and with HL-60 [2] was Active.

Take `COc1cc(C(=O)c2cc(-c3ccccc3)sc2N)cc(OC)c1OC`: it took 1300 nM to reach half-maximal inhibition against Tubulin (IC50). This compound also had an inhibition on Tubulin (Homo sapiens) of 77%.

Take `COc1ccc(/C=C\c2cc(OC)c(OC)c(OC)c2)cc1O` [COMBRETASTATIN A4]: the values for the IC50 in the experiment on L1210 and in the experiment on MOLT-4 were 2.8 nM and 1.6 nM, respectively.

Consider `COc1cc(C(=O)c2sc(-c3ccc(C)cc3)cc2N)cc(OC)c1OC`, for which the IC50 was determined as 18 nM in the experiment on L1210; 16 nM with FM3A; 16 nM with MOLT-4; 15 nM in the experiment with CCRF-CEM; 1100 nM against Tubulin. In addition, the inhibition at Tubulin (Homo sapiens) was found to be 80%.

Turning to `COc1cc(C(=O)c2sc(-c3ccc([N+](=O)[O-])cc3)cc2N)cc(OC)c1OC`, the IC50 in the experiment on L1210 came to 100 nM; with FM3A, 64 nM; in the experiment with MOLT-4, 110 nM; in the experiment with CCRF-CEM, 99 nM.

On to `COc1cc(C(=O)c2sc(-c3ccsc3)cc2N)cc(OC)c1OC`, for which the half-inhibitory concentration (IC50) in the experiment on L1210 came out at 12 nM; with FM3A, 3.7 nM; with MOLT-4, 8.8 nM; in the experiment with CCRF-CEM, 9.6 nM; on Tubulin it was 1300 nM. In addition, at Tubulin (Homo sapiens), the inhibition was determined as 81%. The result with HL-60 [3] and with HL-60 [4] was Active.

For the compound `COc1cc(C(=O)c2sc(-c3ccncc3)cc2N)cc(OC)c1OC`, the half-maximal inhibitory concentration (IC50) amounted to 180 nM with L1210, 150 nM with FM3A, 88 nM in the experiment with MOLT-4 and 110 nM in the experiment with CCRF-CEM.

In the case of `COc1cc(C(=O)c2sc(-c3ccc(Br)cc3)cc2N)cc(OC)c1OC`, the IC50 with L1210 turned out to be 100 nM; with FM3A, 150 nM; with MOLT-4, 92 nM; in the experiment with CCRF-CEM it was 86 nM.

Regarding `COc1cc(C(=O)c2sc(-c3ccc(I)cc3)cc2N)cc(OC)c1OC`, the IC50 in the experiment with L1210 was 400 nM; in the experiment with FM3A it was 420 nM; in the experiment on MOLT-4, 190 nM; in the experiment with CCRF-CEM, 150 nM.

Regarding `COc1cc(C(=O)c2sc(-c3ccccc3)cc2N)cc(OC)c1OC`, the IC50 was 11 nM in the experiment with L1210; 13 nM in the experiment on FM3A; 5.3 nM in the experiment with MOLT-4; 4.5 nM with CCRF-CEM; 1200 nM against Tubulin. The inhibition at Tubulin (Homo sapiens) came out at 81%. The result in the experiment on HL-60 [5], with HL-60 [6], in the experiment on HL-60 [7] and in the experiment on HL-60 [8] was Active.

With `COc1cc(C(=O)c2sc(-c3cccs3)cc2N)cc(OC)c1OC`, the IC50 was 9.8 nM in the experiment with L1210; 1.7 nM in the experiment with FM3A; 8.9 nM with MOLT-4; 9.4 nM in the experiment on CCRF-CEM; 1200 nM on Tubulin. Also, the inhibition at Tubulin (Homo sapiens) was 80%. Moreover, the outcome in the experiment on HL-60 [3] and in the experiment with HL-60 [4] was Active.

In the case of `COc1cccc(-c2cc(N)c(C(=O)c3cc(OC)c(OC)c(OC)c3)s2)c1`, the half-maximal inhibitory concentration (IC50) in the experiment on L1210 stood at 22 nM; with FM3A, 36 nM; in the experiment with MOLT-4, 17 nM; in the experiment with CCRF-CEM, 16 nM; at Tubulin, 640 nM. The compound further showed an inhibition on Tubulin (Homo sapiens) of 81%.

In the case of `CCOc1ccc(-c2cc(N)c(C(=O)c3cc(OC)c(OC)c(OC)c3)s2)cc1`, the IC50 in the experiment on L1210 is 590 nM; in the experiment with FM3A, 510 nM; in the experiment on MOLT-4 it was 240 nM; in the experiment on CCRF-CEM it was 270 nM.

Take `COc1ccc(-c2cc(C(=O)c3cc(OC)c(OC)c(OC)c3)c(N)s2)cc1`: 1100 nM corresponded to half-maximal inhibition against Tubulin (IC50).

`COc1cc(C(=O)c2sc(-c3ccc(Cl)cc3)cc2N)cc(OC)c1OC`: the IC50 with L1210 was 93 nM; with FM3A, 90 nM; with MOLT-4, 77 nM; in the experiment with CCRF-CEM it was 70 nM.

At Tubulin, `COc1cccc(-c2cc(C(=O)c3cc(OC)c(OC)c(OC)c3)c(N)s2)c1` displayed an IC50 of 1200 nM.

In the case of `COc1ccc(-c2cc(N)c(C(=O)c3cc(OC)c(OC)c(OC)c3)s2)cc1OC`, the IC50 in the experiment on L1210 amounted to 40 nM; in the experiment with FM3A it was 72 nM; in the experiment with MOLT-4, 20 nM; in the experiment with CCRF-CEM, 20 nM; on Tubulin it was 1100 nM. The same compound had an inhibition on Tubulin (Homo sapiens) of 53%.

Regarding `COc1cc(C(=O)c2sc(-c3ccc(C(F)(F)F)cc3)cc2N)cc(OC)c1OC`, the IC50 in the experiment on L1210 stood at 370 nM; in the experiment with FM3A, 540 nM; in the experiment with MOLT-4 it was 250 nM; with CCRF-CEM it was 270 nM.

With `COc1cc(C(=O)c2sc(-c3cc(OC)c(OC)c(OC)c3)cc2N)cc(OC)c1OC`, the IC50 came to 2300 nM in the experiment with L1210, 3500 nM in the experiment with FM3A, 1200 nM with MOLT-4 and 840 nM with CCRF-CEM.

For the compound `COc1cc(C(=O)c2cc(-c3ccc(F)cc3)sc2N)cc(OC)c1OC`, half-maximal inhibition against Tubulin (IC50) was put at 860 nM.
